Measured values reported in ChEMBL document CHEMBL4765388, “Fluoropyrimidin-2,4-dihydroxy-5-isopropylbenzamides as antitumor agents against CRC and NSCLC cancer cells” (Eur J Med Chem, 2020).
The source made the active and inactive calls. No cut-off for these calls is given here.

What was measured:
[1] = target: Heat shock protein HSP 90-alpha (Homo sapiens, UniProt P07900); assay: Inhibition of recombinant human full-length C-terminal Hsi-tagged HSP90alpha (1 to 732 residues) expressed in Escherichia coli measured after 2 to 3 hrs by FITC-labeled geldanamycin probe based fluorescence polarization assay
A549 [2] = assay: Antiproliferative activity against human A549 cells measured after 48 hrs by SRB assay; assay type: functional
Summary of the method: (§1)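 Cells seeded and cultured overnight, then exposed to a gradient of compound concentrations for 48 h in medium with 5% FBS. A time-zero plate was fixed with 10% TCA at drug addition. After treatment, cells were fixed with 10% TCA and stained with 0.4% SRB in 1% acetic acid. Each experiment was run at least three times.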

NCI-H1975 [3] = assay: Antiproliferative activity against human NCI-H1975 cells measured after 48 hrs by SRB assay; assay type: functional
Summary of the method: as §1, with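 “acid. Bound dye was dissolved in 10 mM trizma base, absorbance read at 515 nm, and GI50 derived.” for “acid.”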

HCT-116 [4] = assay: Antiproliferative activity against human HCT-116 cells measured after 48 hrs by SRB assay; assay type: functional
Summary of the method: as §1, with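 “acid. Bound dye was dissolved in 10 mM trizma base, absorbance read at 515 nm, and GI50 derived.” for “acid.”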

NCI-H460 = assay: Antiproliferative activity against human NCI-H460 cells measured after 48 hrs by SRB assay; assay type: functional
Summary of the method: as §1, with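 “acid. Bound dye was dissolved in 10 mM trizma base, absorbance read at 515 nm, and GI50 derived.” for “acid.”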

A549 [5] = assay: Inhibition of HSP90 in human A549 cells assessed as down regulation of EGFR expression at 0.075 to 1.25 uM after 24 hrs by Western blot analysis; assay type: cell-based; conditions: dose 0.075-1.25 µM
NCI-H1975 [6] = assay: Induction of apoptosis in human NCI-H1975 cells assessed as increase in cleaved caspase 9 expression after 48 hrs by Western blot analysis; assay type: functional, cell-based
Summary of the method: (§2)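 Cells grown in RPMI 1640 with 10% FBS were left to attach overnight, then exposed to compound at stated concentrations for 48 h. Lysates were immunoblotted for cleaved PARP, γH2AX and cleaved caspase-3, -8 and -9. Each experiment was done at least three times.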

NCI-H1975 [7] = assay: Induction of apoptosis in human NCI-H1975 cells assessed as increase in cleaved caspase 8 expression after 48 hrs by Western blot analysis; assay type: functional, cell-based; summary of the method: as §2
HCT-116 [8] = assay: Inhibition of colony formation in human HCT-116 cells at 0.009 to 0.018 uM measured after 24 hrs by crystal violet staining based assay; assay type: functional, cell-based; conditions: dose 0.009-0.018 µM
Summary of the method: (§3)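 Cells at 5×10^3/well, exposed to DMSO or compound for 24 h. Drug was washed out, and cells were trypsinized, replated and grown for 10 days. Colonies were fixed and stained with crystal violet (0.5% in 70% EtOH) and counted as % of control. Repeated at least twice.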

A549 [9] = assay: Induction of apoptosis in human A549 cells assessed as increase in cleaved caspase 8 expression after 48 hrs by Western blot analysis; assay type: functional, cell-based; summary of the method: as §2
A549 [10] = assay: Induction of apoptosis in human A549 cells assessed as increase in cleaved PARP expression after 48 hrs by Western blot analysis; assay type: functional, cell-based; summary of the method: as §2
NCI-H1975 [11] = assay: Cell cycle arrest in human NCI-H1975 cells assessed as accumulation at sub-G1 phase at 0.075 to 1.25 uM measured after 48 hrs by propidium iodide staining based flow cytometry; assay type: functional; conditions: dose 0.075-1.25 µM
Summary of the method: (§4)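 Cells in RPMI 1640 with 10% FBS, 37 °C, 5% CO2; 2.5×10^5/well, treated with DMSO or compound. Washed in PBS, fixed overnight in ice-cold 70% EtOH at -20 °C, stained in PBS with propidium iodide 80 µg/ml, Triton X-100 0.1% and RNase A 100 µg/ml. DNA content measured by FACScan; sub-G1 fraction quantified; means ± S.D., ≥3 independent experiments.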

NCI-H1975 [12] = assay: Induction of apoptosis in human NCI-H1975 cells assessed as increase in activated gamma H2AX expression after 48 hrs by Western blot analysis; assay type: functional, cell-based; summary of the method: as §2
NCI-H1975 [13] = assay: Inhibition of HSP90 in human NCI-H1975 cells assessed as upregulation of HSP70 expression at 0.075 to 1.25 uM after 24 hrs by Western blot analysis; assay type: cell-based; conditions: dose 0.075-1.25 µM
A549 [14] = assay: Cell cycle arrest in human A549 cells assessed as accumulation at sub-G1 phase at 0.15 to 2.5 uM measured after 48 hrs by propidium iodide staining based flow cytometry; assay type: functional; conditions: dose 0.15-2.5 µM; summary of the method: as §4
NCI-H1975 [15] = assay: Induction of apoptosis in human NCI-H1975 cells assessed as increase in cleaved PARP expression after 48 hrs by Western blot analysis; assay type: functional, cell-based; summary of the method: as §2
A549 [16] = assay: Inhibition of HSP90 in human A549 cells assessed as upregulation of HSP70 expression at 0.075 to 1.25 uM after 24 hrs by Western blot analysis; assay type: cell-based; conditions: dose 0.075-1.25 µM
A549 [17] = assay: Induction of apoptosis in human A549 cells assessed as increase in activated gamma H2AX expression after 48 hrs by Western blot analysis; assay type: functional, cell-based; summary of the method: as §2
A549 [18] = assay: Induction of apoptosis in human A549 cells assessed as increase in cleaved caspase 3 expression after 48 hrs by Western blot analysis; assay type: functional, cell-based; summary of the method: as §2
HCT-116 [19] = assay: Potency index, ratio of BIIB021 IC50 to test compound IC50 for human HCT-116 cells; assay type: functional
NCI-H1975 [20] = assay: Inhibition of HSP90 in human NCI-H1975 cells assessed as down regulation of AKT expression at 0.075 to 1.25 uM after 24 hrs by Western blot analysis; assay type: cell-based; conditions: dose 0.075-1.25 µM
NCI-H1975 [21] = assay: Induction of apoptosis in human NCI-H1975 cells assessed as increase in cleaved caspase 3 expression after 48 hrs by Western blot analysis; assay type: functional, cell-based; summary of the method: as §2
NCI-H1975 [22] = assay: Inhibition of colony formation in human NCI-H1975 cells at 0.009 to 0.018 uM measured after 24 hrs by crystal violet staining based assay; assay type: functional, cell-based; conditions: dose 0.009-0.018 µM; summary of the method: as §3
NCI-H1975 [23] = assay: Inhibition of HSP90 in human NCI-H1975 cells assessed as down regulation of EGFR expression at 0.075 to 1.25 uM after 24 hrs by Western blot analysis; assay type: cell-based; conditions: dose 0.075-1.25 µM
A549 [24] = assay: Inhibition of colony formation in human A549 cells at 0.009 to 0.018 uM measured after 24 hrs by crystal violet staining based assay; assay type: functional, cell-based; conditions: dose 0.009-0.018 µM; summary of the method: as §3
A549 [25] = assay: Induction of apoptosis in human A549 cells assessed as increase in cleaved caspase 9 expression after 48 hrs by Western blot analysis; assay type: functional, cell-based; summary of the method: as §2
A549 [26] = assay: Inhibition of HSP90 in human A549 cells assessed as down regulation of AKT expression at 0.075 to 1.25 uM after 24 hrs by Western blot analysis; assay type: cell-based; conditions: dose 0.075-1.25 µM

C=CCN(C(=O)c1cc(C(C)C)c(O)cc1O)c1ccc(Cn2c(=O)[nH]cc(F)c2=O)cc1
IC50 [1]: 48 nM | GI50 (A549 [2]): 100 nM | GI50 (NCI-H1975 [3]): 50 nM | GI50 (HCT-116 [4]): 80 nM | GI50 (NCI-H460): 70 nM

CCCN(C(=O)c1cc(C(C)C)c(O)cc1O)c1ccc(Cn2c(=O)c(F)cn(C3CCCO3)c2=O)cc1 (stereo not drawn)
IC50 [1]: 48.2 nM | GI50 (A549 [2]): 650 nM | GI50 (NCI-H1975 [3]): 340 nM | GI50 (HCT-116 [4]): 960 nM | GI50 (NCI-H460): 520 nM

CCN(C(=O)c1cc(C(C)C)c(O)cc1O)c1ccc(Cn2c(=O)[nH]cc(F)c2=O)cc1
IC50 [1]: 44.9 nM | GI50 (A549 [2]): 40 nM | GI50 (NCI-H1975 [3]): 30 nM | GI50 (HCT-116 [4]): 30 nM | GI50 (NCI-H460): 30 nM

O=c1[nH]cc(F)c(=O)[nH]1 [FLUOROURACIL]
GI50 (A549 [2]): 19800 nM | GI50 (HCT-116 [4]): > 10000 nM

O=c1[nH]c(=O)n(C2CCCO2)cc1F (stereo not drawn) [TEGAFUR]
GI50 (A549 [2]): > 50000 nM | GI50 (HCT-116 [4]): > 10000 nM

C#CCN(C(=O)c1cc(C(C)C)c(O)cc1O)c1ccc(Cn2c(=O)[nH]cc(F)c2=O)cc1
IC50 [1]: 54.4 nM | GI50 (A549 [2]): 30 nM | GI50 (NCI-H1975 [3]): 20 nM | GI50 (HCT-116 [4]): 40 nM | GI50 (NCI-H460): 70 nM

CC(C)c1cc(-c2n[nH]c(=O)n2-c2ccc3c(ccn3C)c2)c(O)cc1O [GANETESPIB]
GI50 (HCT-116 [4]): 150 nM

COc1c(C)cnc(Cn2cnc3c(Cl)nc(N)nc32)c1C [BIIB021]
GI50 (NCI-H1975 [3]): 200 nM | GI50 (HCT-116 [4]): 150 nM | GI50 (NCI-H460): 210 nM

CC(C)c1cc(C(=O)N(Cc2ccc(Cl)cc2)c2ccc(Cn3c(=O)c(F)cn(C4CCCO4)c3=O)cc2)c(O)cc1O (stereo not drawn)
IC50 [1]: 54.7 nM | GI50 (A549 [2]): 560 nM | GI50 (NCI-H1975 [3]): 160 nM | GI50 (HCT-116 [4]): 700 nM | GI50 (NCI-H460): 460 nM

CC(C)c1cc(C(=O)N(C)c2ccc(Cn3c(=O)c(F)cn(C4CCCO4)c3=O)cc2)c(O)cc1O (stereo not drawn)
IC50 [1]: 40.9 nM | GI50 (A549 [2]): 90 nM | GI50 (NCI-H1975 [3]): 60 nM | GI50 (HCT-116 [4]): 120 nM | GI50 (NCI-H460): 70 nM

CCNC(=O)c1noc(-c2cc(C(C)C)c(O)cc2O)c1-c1ccc(CN2CCOCC2)cc1 [LUMINESPIB]
GI50 (A549 [2]): 10 nM | GI50 (NCI-H1975 [3]): 20 nM | GI50 (NCI-H460): 30 nM

COc1ccc(CN(C(=O)c2cc(C(C)C)c(O)cc2O)c2ccc(Cn3c(=O)c(F)cn(C4CCCO4)c3=O)cc2)cc1 (stereo not drawn)
IC50 [1]: 58.8 nM | GI50 (A549 [2]): 920 nM | GI50 (NCI-H1975 [3]): 230 nM | GI50 (HCT-116 [4]): 720 nM | GI50 (NCI-H460): 390 nM

CC(C)c1cc(C(=O)N(Cc2ccccc2)c2ccc(Cn3c(=O)c(F)cn(C4CCCO4)c3=O)cc2)c(O)cc1O (stereo not drawn)
IC50 [1]: 45.3 nM | GI50 (A549 [2]): 800 nM | GI50 (NCI-H1975 [3]): 160 nM | GI50 (HCT-116 [4]): 780 nM | GI50 (NCI-H460): 400 nM

CC(C)c1cc(C(=O)Nc2ccc(Cn3c(=O)c(F)cn(C4CCCO4)c3=O)cc2)c(O)cc1O (stereo not drawn)
IC50 [1]: > 1000 nM | GI50 (A549 [2]): > 10000 nM | GI50 (NCI-H1975 [3]): > 10000 nM | GI50 (HCT-116 [4]): > 10000 nM | GI50 (NCI-H460): > 10000 nM

CC(C)c1cc(C(=O)N(Cc2ccc(C#N)cc2)c2ccc(Cn3c(=O)c(F)cn(C4CCCO4)c3=O)cc2)c(O)cc1O (stereo not drawn)
IC50 [1]: 45.3 nM | GI50 (A549 [2]): 350 nM | GI50 (NCI-H1975 [3]): 130 nM | GI50 (HCT-116 [4]): 410 nM | GI50 (NCI-H460): 200 nM

CCN(C(=O)c1cc(C(C)C)c(O)cc1O)c1ccc(Cn2c(=O)c(F)cn(C3CCCO3)c2=O)cc1 (stereo not drawn)
inhibition (A549 [5]): Active | Activity (NCI-H1975 [6]): Dose-dependent effect | Activity (NCI-H1975 [7]): Dose-dependent effect | inhibition (HCT-116 [8]): Active | Activity (A549 [9]): Dose-dependent effect | Activity (A549 [10]): Dose-dependent effect | Activity (NCI-H1975 [11]): Active | IC50 [1]: 27.8 nM | Activity (NCI-H1975 [12]): Dose-dependent effect | inhibition (NCI-H1975 [13]): Active | Activity (A549 [14]): Active | Activity (NCI-H1975 [15]): Dose-dependent effect | GI50 (A549 [2]): 70 nM | inhibition (A549 [16]): Active | Activity (A549 [17]): Dose-dependent effect | GI50 (NCI-H1975 [3]): 40 nM | Activity (A549 [18]): Dose-dependent effect | Ratio IC50 (HCT-116 [19]): 15 | inhibition (NCI-H1975 [20]): Active | Activity (NCI-H1975 [21]): Dose-dependent effect | GI50 (HCT-116 [4]): 10 nM | inhibition (NCI-H1975 [22]): Active | inhibition (NCI-H1975 [23]): Active | inhibition (A549 [24]): Active | Activity (A549 [25]): Dose-dependent effect | inhibition (A549 [26]): Active | GI50 (NCI-H460): 60 nM
